Bioassay records as filed in PubChem BioAssay.
In the library only some 27% were active in any assay of this set; here they are far more common.
Cav3 T inh: Cav3.2 calcium influx blockers – cell-based, Fluo-4 calcium fluorescence, FDSS, MLSMR library, primary screen. B-score at 10 µM. AID 449739, 2010. Voltage-dependent T-type calcium channel subunit alpha-1H (Homo sapiens), O95180. Cav3.2-expressing cells; hits give low values. hit rate 4% among 100,000;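 active means single-dose well whose peak fluorescence ratio is a statistical outlier from its plate by either plate-standardised score or position-corrected B-score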
Rev-RRE block: HIV-1 Rev-RRE binding inhibitors, primary screen, biochemical, FRET, protein-RNA interaction | Rev peptide-RRE RNA binding | hit rate 0.79% among 97,000 | P05866 | inhibition, % at 8 µM;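 active means inhibition above the screen-wide mean plus 3 SD, cut at about 35% in these data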
Target sequence (P05866 whole entry, looked up): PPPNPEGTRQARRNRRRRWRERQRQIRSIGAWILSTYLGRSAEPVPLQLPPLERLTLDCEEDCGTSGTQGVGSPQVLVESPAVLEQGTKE
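Assay system: Rev peptide and RRE RNA, both fluorescently labelled; times: 5 min preincubation and 15 min binding, 25 °C; detection: FRET, ex 480 nm, em 540 and 671 nm; read-out basis: % inhibition from 671/540 nm acceptor-to-donor ratio, scaled between controls; benchmarks: DMSO low control, neomycin B high control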
CYP2C19 activ: human CYP2C19 activators, primary screen, biochemical, luminescence | Cytochrome P450 2C19 (Homo sapiens), P33261 | recombinant CYP2C19, luciferin-H EGE luminescence; hits give high values; 0 = fully inhibited enzyme, 1 = untreated enzyme | activation factor at 5 µM | 96,000 tested, under 10 active | AID 1025, 2008;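 active means activation factor of at least 2 at 5 µM in the primary screen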
CYP2C9 inh: blockers of cytochrome P450 2C9 activity – biochemical, luminescence, ADME assay, primary screen; P11712; CYP2C9 Supersomes, luciferin-H conversion; inhibition, % at 5 µM; hit rate 20% among 96,000;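 active means blocking of liver enzyme CYP2C9 beyond about 50% at 5 µM, limit read from the data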
Target sequence (P11712 whole entry, looked up): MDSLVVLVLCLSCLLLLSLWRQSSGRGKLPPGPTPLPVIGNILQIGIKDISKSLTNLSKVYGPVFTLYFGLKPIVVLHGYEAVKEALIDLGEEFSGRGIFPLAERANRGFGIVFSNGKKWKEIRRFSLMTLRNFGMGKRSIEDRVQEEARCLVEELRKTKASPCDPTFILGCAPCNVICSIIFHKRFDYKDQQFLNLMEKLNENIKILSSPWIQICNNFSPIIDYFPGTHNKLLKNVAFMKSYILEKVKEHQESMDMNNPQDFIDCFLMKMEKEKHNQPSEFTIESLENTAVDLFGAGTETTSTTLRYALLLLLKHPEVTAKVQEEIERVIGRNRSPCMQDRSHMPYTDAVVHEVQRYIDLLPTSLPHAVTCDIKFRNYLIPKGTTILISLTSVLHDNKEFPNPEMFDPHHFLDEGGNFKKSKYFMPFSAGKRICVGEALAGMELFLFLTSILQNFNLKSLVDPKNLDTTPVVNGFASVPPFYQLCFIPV
CYP2C19 inh: blockers of cytochrome P450 2C19 activity – biochemical, luminescence, ADME assay, primary screen; CYP2C19 Supersomes, luciferin-H EGE luminescence, 30 min; inhibition, % at 5 µM; hit rate 21% among 96,000;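 active means CYP2C19 inhibition above a set limit at 5 µM in the primary screen, cut at about 50% in these data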
CYP2C9 activ: human CYP2C9 activators, primary screen, biochemical, luminescence; hit rate 1.4% among 96,000; activation factor at 5 µM; recombinant CYP2C9, luciferin-H conversion; hits give high values; factor 1 = untreated enzyme, 0 = blocked; AID 1024, 2008;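 active means activation factor of 2 or more for CYP2C9 at a 5 µM dose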
A number is an active result; . = inactive; / = no result shown.

SMILES	Cav3 T inh	Rev-RRE block	CYP2C19 activ	CYP2C9 inh	CYP2C19 inh	CYP2C9 activ
O=C(c1cc(-c2ccc3c(c2)OCO3)on1)N1CCN(c2ccccc2)CC1	.	.	.	50	.	.
CC(C)C(NC(=O)C1CCCCC1)C(=O)Nc1ccncc1 (stereo unspecified)	/	.	.	92	96	.
CC(CNC(=O)CC(C)(C)C)NC(=O)CC(C)(C)C (stereo unspecified)	.	.	/	/	/	/
Cc1cccc(/C=C2\CS/C(=C\c3cccc(C)c3)C2=O)c1	.	.	.	.	.	.
O=C1NC(=S)N/C1=C/c1cccc([N+](=O)[O-])c1O	.	69	.	.	.	.
CC(C)CC(NC(N)=O)C(=O)OCC(=O)NC(=O)NC1CCCC1 (stereo unspecified)	.	.	.	.	57	.
CCOc1ccc(/C(O)=C2\C(=O)C(=O)N(CCOCCO)C2c2ccccc2OC)cc1 (stereo unspecified)	.	.	.	.	.	.
COc1ccccc1N(CC(=O)NCC1CCCO1)C(=O)CCC(=O)Nc1nccs1 (stereo unspecified)	.	.	/	/	/	/
O=C1C2CC=CCC2C(=O)N1c1ccc(Cc2ccncc2)cc1 (stereo unspecified)	.	.	.	85	68	.
CS(=O)(=O)N1CCN(c2ccccc2NC(=O)c2ccco2)CC1	.	.	.	.	.	.
CCC1CCCCN1C(=O)CSc1nc(N)c(NC(=O)c2ccc(OC)c(OC)c2)c(=O)[nH]1 (stereo unspecified)	.	.	.	.	.	.
Cc1[nH]c2ccccc2c1C(=O)CN1CCN(C2CCCCC2)CC1	.	.	.	.	.	.
CC1(C)Cc2ccccc2-c2nnc(SCC(=O)N3CCc4ccccc43)n21	.	.	.	53	.	.
COCCn1c(=N)c(C(=O)NCCc2ccccc2)cc2c(=O)n3cccc(C)c3nc21	.	.	/	/	/	/
CCC1Oc2ccc(C)cc2N(CC(=O)NCCC2=CCCCC2)C1=O (stereo unspecified)	.	/	.	.	99	.
Cc1cc(C)nc(NC(=O)c2ccc(OC(C)C)cc2)n1	.	.	.	.	.	.
Nc1nnc(CC(=O)NCc2ccccc2)s1	.	.	.	.	.	.
Cn1c(/N=C/c2cc(Cl)ccc2O)nc2ccccc21	-4.8	.	.	.	.	.
CCOC(=O)c1c(CN2CCOCC2)n(-c2ccccc2)c2cc(Br)c(O)cc12	.	.	.	64	57	.
CC(=O)N1CCC(N(CCCOC(C)C)C(=O)Nc2ccc(C)c(C)c2)CC1	.	.	.	.	.	.
COc1ccc(OC)c(NC(=S)NCc2ccco2)c1	.	.	/	/	/	/
Cc1cc(OCC(F)(F)C(F)(F)C(F)(F)C(F)(F)C(F)(F)C(F)F)nc(N)n1	.	.	.	57	64	.
Cc1noc(C)c1CSc1nnc2cc(C)c3ccccc3n12	.	/	.	.	.	.
COc1cc2oc(=O)ccc2c(OC)c1CC(O)C(C)(C)O (stereo unspecified)	.	/	/	/	/	/
Cc1nc(NC(=O)COc2ccccc2)sc1C(=O)Nc1cccc(Cl)c1	.	.	.	.	.	.
SMILES	Cav3 T inh	Rev-RRE block	CYP2C19 activ	CYP2C9 inh	CYP2C19 inh	CYP2C9 activ
O=C(COc1ccccc1)N1CCN=C1SCc1cccnc1	.	.	.	.	.	.
Cc1nccn1-c1ccc(C(F)(F)F)cc1NC=O	.	.	.	.	.	.
Cc1ccc(-c2nc3ccccc3n2C)o1	.	.	.	.	66.6	.
COC(=O)CSc1nnc2n1C(C)(C)Cc1ccccc1-2	.	.	.	.	.	.
O=C(COC(=O)c1cc[n+]([O-])cc1)Nc1ccc2c(c1)OCCO2	.	.	.	.	.	.
COC(=O)C1CCCN1C(=O)C1CCCN1C(=O)CNC(=O)OCc1ccccc1 (stereo unspecified)	.	.	.	.	.	.
Cc1c(C(=O)N2CCN(c3ccccc3)CC2)sc2ncnc(N3CCC(C)CC3)c12	/	.	.	.	61.3	.
O=C(CN1CCCC1)N1c2ccccc2Sc2ccc(C(F)(F)F)cc21	.	.	/	/	/	/
Nc1ccccc1-c1nnc(SCc2ccccc2F)[nH]c1=O	.	.	.	.	.	.
COC(=O)Cc1c[nH]c2cccc(OCC(O)CN(Cc3ccccc3)C(C)C)c12 (stereo unspecified)	.	.	/	/	/	/
O=C(c1ccco1)N(CCCN1CCOCC1)c1nc(-c2ccc(F)cc2)cs1	.	.	.	67	.	.
C=CCCCCCCCCC(=O)NNC1=CC(=O)CC(C)(C)C1	.	.	.	51.0	.	.
Cc1cccc(NC(=O)CSc2nnc(-c3ccncc3)n2C)c1	.	.	.	52	80	.
Cc1cc(C(=O)Nc2ccccc2C#N)n(-c2ccccc2)n1	.	.	.	57	.	.
CCC1(CC)C(=O)N(C)C(=O)NC1=NCc1ccccc1	.	.	.	.	.	.
COC(=O)c1ccc2c(=O)n(CCCCCC(=O)NCc3ccc4c(c3)OCO4)c(=O)[nH]c2c1	.	.	.	52	.	.
COc1ccc(-n2c(NCCN(C)C)nc3sc4c(c3c2=O)CCCCC4)cc1	.	.	.	.	.	.
Cc1noc(C)c1C(=O)OCC(=O)c1ccc[nH]1	.	.	.	85	.	.
CCOc1ccccc1NC(=O)CCS(=O)(=O)c1cccc2nonc12	.	/	.	.	67	.
CCOc1ccc2[nH]c(=O)c(CN(CC3COCCO3)C(=O)c3ccco3)cc2c1 (stereo unspecified)	.	/	.	.	.	.
Cc1cc2nn(-c3cccc4ccccc34)nc2cc1NC(=O)c1cccs1	-4.26	.	.	.	.	.
CCOC(=O)c1c(NC(=O)CC(C)C)sc(C(C)=O)c1C	.	.	/	/	/	/
O=S(=O)(Nc1nc2c(s1)CCCC2)c1ccc2ccccc2c1	.	.	.	.	.	.
O=S(=O)(Cc1cc(Sc2ccc(Cl)cc2)nc(-c2ccccc2)n1)c1ccccc1	-4	.	.	80.6	65.3	.
CCOc1cc(S(=O)(=O)Nc2cc(C)cc(C)c2)ccc1Cl	.	.	.	.	98	2
COc1c(C)cccc1C(=O)Nc1ccc(N2CCN(S(C)(=O)=O)CC2)cc1	/	.	.	.	.	.
Cc1ccc(C(=O)NCc2cccs2)cc1S(=O)(=O)N1CCCCC1	.	/	.	56.0	.	.
C#CCn1c(S(=O)(=O)Cc2ccc(C)cc2)nc(-c2ccccc2)c1-c1ccccc1	-7.8	.	.	67	61	.
Cc1ccc(N2C(=O)C3ON(c4ccccc4)C(c4ccncc4)C3C2=O)cc1 (stereo unspecified)	.	.	.	97	100	.
